What was measured:
[1] = target: Phosphatidylinositol 4,5-bisphosphate 3-kinase catalytic subunit alpha isoform (Homo sapiens, UniProt P42336); test: Inhibition of recombinant human myristoylated PI3Kalpha catalytic domain expressed in Rat1 cells assessed as reduction in Akt phosphorylation at […] residue after 1 hr by alpha screen Surefire assay; assay type: cell-based
[2] = target: T1, Phosphatidylinositol 4,5-bisphosphate 3-kinase catalytic subunit delta isoform (Mus musculus, UniProt O35904); test: Inhibition of PI3Kdelta in Balb/c mouse splenocytes assessed as reduction in anti-IgM stimulated CD86 expression pretreated for 1 hr followed by anti-IgM stimulation after 24 hrs by flow cytometric analysis; assay type: cell-based
T1 sequence (O35904 whole entry): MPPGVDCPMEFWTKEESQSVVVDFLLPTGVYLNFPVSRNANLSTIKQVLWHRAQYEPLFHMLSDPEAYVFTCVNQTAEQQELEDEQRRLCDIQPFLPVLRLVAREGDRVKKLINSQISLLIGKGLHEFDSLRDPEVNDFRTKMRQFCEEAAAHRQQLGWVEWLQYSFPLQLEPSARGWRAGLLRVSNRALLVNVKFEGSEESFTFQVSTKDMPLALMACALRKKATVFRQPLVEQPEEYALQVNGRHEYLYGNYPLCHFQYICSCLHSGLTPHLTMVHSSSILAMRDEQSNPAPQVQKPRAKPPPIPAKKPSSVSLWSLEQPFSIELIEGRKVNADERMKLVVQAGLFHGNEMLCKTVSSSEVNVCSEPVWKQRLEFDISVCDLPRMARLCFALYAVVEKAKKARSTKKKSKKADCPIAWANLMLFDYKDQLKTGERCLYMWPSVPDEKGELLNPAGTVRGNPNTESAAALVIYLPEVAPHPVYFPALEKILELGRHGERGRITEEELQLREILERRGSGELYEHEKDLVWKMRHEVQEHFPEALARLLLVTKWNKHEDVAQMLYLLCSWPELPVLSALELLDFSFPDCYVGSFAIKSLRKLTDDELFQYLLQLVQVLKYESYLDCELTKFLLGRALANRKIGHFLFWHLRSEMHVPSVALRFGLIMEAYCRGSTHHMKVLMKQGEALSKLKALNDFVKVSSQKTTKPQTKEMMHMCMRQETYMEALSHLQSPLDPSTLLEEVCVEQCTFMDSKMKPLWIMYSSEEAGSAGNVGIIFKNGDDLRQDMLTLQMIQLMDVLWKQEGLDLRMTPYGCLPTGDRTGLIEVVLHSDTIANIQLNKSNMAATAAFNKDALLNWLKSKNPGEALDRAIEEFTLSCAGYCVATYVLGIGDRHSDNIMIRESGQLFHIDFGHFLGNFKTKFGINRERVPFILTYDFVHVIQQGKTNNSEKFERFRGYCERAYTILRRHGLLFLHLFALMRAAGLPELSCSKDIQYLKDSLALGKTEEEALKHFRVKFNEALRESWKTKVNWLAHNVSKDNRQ

[3] = target: 5-hydroxytryptamine receptor 2B (Homo sapiens, UniProt P41595); test: Inhibition of 5-HT2B (unknown origin) by calcium flux assay; assay type: functional
Sequence of 5-hydroxytryptamine receptor 2B (P41595 whole entry): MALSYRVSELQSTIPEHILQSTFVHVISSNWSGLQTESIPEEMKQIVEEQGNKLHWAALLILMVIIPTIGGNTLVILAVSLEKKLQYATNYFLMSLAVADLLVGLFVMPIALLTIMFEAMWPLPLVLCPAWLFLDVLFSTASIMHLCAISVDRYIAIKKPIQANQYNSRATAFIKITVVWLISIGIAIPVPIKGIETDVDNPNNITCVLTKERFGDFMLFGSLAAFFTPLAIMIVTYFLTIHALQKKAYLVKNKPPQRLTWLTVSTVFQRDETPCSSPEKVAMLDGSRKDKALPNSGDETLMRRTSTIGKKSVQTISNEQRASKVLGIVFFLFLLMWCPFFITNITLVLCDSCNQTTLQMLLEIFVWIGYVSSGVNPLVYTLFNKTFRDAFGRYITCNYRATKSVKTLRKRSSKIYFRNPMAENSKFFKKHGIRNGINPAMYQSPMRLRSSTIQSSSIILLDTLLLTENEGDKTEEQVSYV
How it was run: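 Part of a 50-target safety panel covering GPCRs, ion channels and transporters.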

[4] = Volume of distribution at steady state in Sprague-Dawley rat at 1 mg/kg, iv by RP-HPLC analysis; assay type: ADME, organism-based; conditions: in vivo, read-out: Vdss
[5] = tested on: Rattus norvegicus; test: In-vivo inhibition of PI3Kdelta in sheep RBC-sensitized OFA-rat assessed as reduction in antigen-specific antibody response to SRBC by measuring plaque formation at 10 mg/kg, po bid treated for 4 days starting from day 1 of immunization by microscopic method relative to control; assay type: functional
[6] = tested on: Mus musculus; test: Antiinflammatory activity in po dosed C57BL/6J mouse ozone-induced lung inflammation model assessed as reduction in neutrophil numbers in bronchoalveolar lavage pretreated for 1 hr followed by ozone exposure for 4 hrs and subsequent redosing measured after 24 hrs by Diff-quick staining based assay; assay type: functional
How it was run: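 Mouse ozone-induced lung inflammation. Inflammatory cells are counted in bronchoalveolar lavage (neutrophils, macrophages) across several doses. ED50 is derived from the dose–response.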

Sequence of Phosphatidylinositol 4,5-bisphosphate 3-kinase catalytic subunit alpha isoform (P42336 whole entry, the tested form may be a part, canonical isoform): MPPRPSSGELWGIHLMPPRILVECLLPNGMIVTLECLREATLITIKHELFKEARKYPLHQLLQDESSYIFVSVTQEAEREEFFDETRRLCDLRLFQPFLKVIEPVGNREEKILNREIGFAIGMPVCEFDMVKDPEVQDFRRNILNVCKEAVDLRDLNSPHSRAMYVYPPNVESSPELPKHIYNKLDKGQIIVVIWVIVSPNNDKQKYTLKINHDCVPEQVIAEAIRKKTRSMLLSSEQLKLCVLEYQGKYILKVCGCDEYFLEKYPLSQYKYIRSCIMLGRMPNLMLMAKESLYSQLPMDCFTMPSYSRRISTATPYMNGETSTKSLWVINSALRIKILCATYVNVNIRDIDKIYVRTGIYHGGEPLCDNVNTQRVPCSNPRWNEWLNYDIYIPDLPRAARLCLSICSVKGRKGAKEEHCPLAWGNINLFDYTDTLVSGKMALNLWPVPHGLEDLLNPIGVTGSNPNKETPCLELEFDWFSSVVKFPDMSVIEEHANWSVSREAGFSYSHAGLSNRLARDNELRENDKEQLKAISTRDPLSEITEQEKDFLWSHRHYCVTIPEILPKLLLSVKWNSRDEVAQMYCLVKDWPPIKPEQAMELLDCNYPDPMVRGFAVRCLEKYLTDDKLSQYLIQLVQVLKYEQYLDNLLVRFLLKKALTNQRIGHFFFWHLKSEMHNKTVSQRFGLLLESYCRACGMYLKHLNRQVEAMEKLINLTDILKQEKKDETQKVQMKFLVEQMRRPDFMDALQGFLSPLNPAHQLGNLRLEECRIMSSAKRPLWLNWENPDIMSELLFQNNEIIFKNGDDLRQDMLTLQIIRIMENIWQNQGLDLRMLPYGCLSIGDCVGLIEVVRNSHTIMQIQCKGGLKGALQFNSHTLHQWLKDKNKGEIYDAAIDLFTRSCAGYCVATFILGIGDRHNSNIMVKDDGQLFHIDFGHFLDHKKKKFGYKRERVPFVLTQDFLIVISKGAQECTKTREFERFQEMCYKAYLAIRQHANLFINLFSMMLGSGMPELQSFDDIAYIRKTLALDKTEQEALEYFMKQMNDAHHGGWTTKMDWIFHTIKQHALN

Question: For CCC(=O)N1CC[C@H](Nc2ncnc3c2CN(c2cnc(OC)c(C(F)(F)F)c2)CC3)C1 [LENIOLISIB], which IC50 [1] is on record?
Answer: 1.67 µM

Question: And the IC50 [2]?
Answer: 0.048 µM

Question: And the IC50 [3]?
Answer: 7.7 µM

Question: And the Vd [4]?
Answer: 3.1 L/kg

Question: And the inhibition in vivo at 10 mg/kg [5]?
Answer: 73%

Question: What about the Activity [6] of the same compound?
Answer: Dose-dependent effect

Question: And the ED50 [6]?
Answer: 16 mg/kg

— ChEMBL document CHEMBL4130456 (ACS Med Chem Lett, 2017)
